# Bioassay records as filed in PubChem.
# This is a sample that favours compounds with a hit; in the whole collection about 3.4% have one here.
# M1 PAM – potentiates human M1 receptor response to acetylcholine; P11229; CHO-K1 hM1, Fluo-8 calcium fluorescence, ACh EC20; 0% = ACh EC20, 100% = maximal ACh; activation, % at 3 µM; actives 0.088% (n = 360,000); AID 588819; in the data active = activation above about 19%, passing the limit was not always enough
# CHRM1 antagonist – antagonists of human M1 muscarinic receptor. actives 1.3% (n = 360,000). inhibition, % at 3 µM. AID 588852. P11229. CHO-K1 hM1, Fluo-8 calcium fluorescence, ACh EC80 antagonist;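 active = percent inhibition above its own plate's cutoff, namely the mean of that plate's compound wells plus 3 SD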;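 also: peak over basal fluorescence ratio during 140 s after agonist addition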
# TAAR1 antagonist – antagonists of human TAAR1; CHO RD-HGA16 TAAR1, Fluo-8 calcium fluorescence, antagonist; inhibition, % at 3 µM; Q96RJ0; actives 1.5% (n = 360,000);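 active = inhibition above a per-plate cutoff, the mean inhibition of test compounds on that plate plus 3 SD, cut at about 49% in these data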
# Target sequence (Q96RJ0 whole entry, looked up): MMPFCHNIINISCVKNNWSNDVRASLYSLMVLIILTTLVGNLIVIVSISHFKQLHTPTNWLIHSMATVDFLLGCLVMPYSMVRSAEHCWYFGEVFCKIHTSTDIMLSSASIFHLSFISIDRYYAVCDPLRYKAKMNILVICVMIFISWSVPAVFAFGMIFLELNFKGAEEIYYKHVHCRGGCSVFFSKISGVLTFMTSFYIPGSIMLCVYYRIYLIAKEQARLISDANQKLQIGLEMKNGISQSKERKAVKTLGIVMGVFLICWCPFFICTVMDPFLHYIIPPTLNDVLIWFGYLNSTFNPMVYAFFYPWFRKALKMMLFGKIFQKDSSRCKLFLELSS
#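 test system = CHO RD-HGA16 cells bearing hTAAR1 | replication = singlicate | controls = DMSO-only wells and EC80 β-PEA-stimulated wells | reagent = EC80 β-phenethylamine stimulus | read-out basis = percent inhibition of PEA-evoked calcium signal, max/basal emission ratio | schedule = seeding 17-24 h prior, 75-min 37 °C, 30-min RT dye loading | signal = kinetic Fluo-8 calcium fluorescence measurement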
# M1 ag – human M1 muscarinic receptor agonism | activation, % at 3 µM | actives 0.33% (n = 360,000) | P11229 | CHO-K1 hM1, Fluo-8 calcium fluorescence, agonist mode; 0% DMSO, 100% acetylcholine EC100 | AID 588814;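 active = activation above the run's mean compound activation plus 3 SD, cut at about 16% in these data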;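 also: peak over basal fluorescence ratio within a 140 s kinetic read after compound addition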
# TAAR1 agonist – human TAAR1 agonism; CHO RD-HGA16 TAAR1, Fluo-8 calcium fluorescence; vehicle wells 0%, saturating PEA agonist 100%; activation, % at 3 µM; actives 0.99% (n = 360,000);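 active = activation above the mean activation of all test compounds in the run plus 3 SD, cut at about 38% in these data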
#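 Benchmarks: low control DMSO, high control PEA (EC100); System: CHO RD-HGA16 cells carrying human TAAR1 plus Gα16; Detection: Fluo-8 fluorescence, 5 s baseline then 140 s kinetic read; Schedule: 17-24 h plating, Fluo-8 75 min 37 °C, 30 min RT; Read-out basis: % activation from peak over basal fluorescence ratio, DMSO-to-PEA scaled.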
# TAAR1 ag confirm – confirmation of human TAAR1 agonists. AID 651783. actives 82% (n = 2,400). activation, % at 3 µM. CHO RD-HGA16 TAAR1, Fluo-8 calcium fluorescence; scaled: DMSO 0%, maximal phenethylamine 100%. shares compounds with TAAR1 agonist;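 active = activation above a cutoff set at the run's mean compound activation plus 3 SD, cut at about 39% in these data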
# Ga16 nonsel ag – counter-screen for TAAR1 agonists: nonselective agonists in parental cells | shares compounds with TAAR1 agonist | CHO-Ga16 parental, Fluo-8 calcium fluorescence; normalized to maximal ATP response, DMSO zero | activation, % at 3 µM | actives 50% (n = 2,400) | AID 651787;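 active = activation above the run cutoff, the mean activation over all tested wells plus 3 SD, cut at about 12% in these data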
# TAAR1 desensitize – TAAR1 response desensitization, agonist counter-screen; CHO RD-HGA16 hTAAR1, Fluo-8 calcium, beta-PEA response inhibition; shares compounds with TAAR1 agonist; actives 46% (n = 2,400); inhibition, % at 3 µM; AID 651951;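 active = inhibition above the run cutoff, the mean inhibition of all test compounds plus 3 SD, cut at about 49% in these data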;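 also: beta-PEA stimulus applied at its EC80; loss of beta-PEA calcium signal after compound pretreatment read as receptor desensitization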
# Ga16 nonsel ant – counter-screen for TAAR1 agonists: nonselective Ga16 antagonists; actives 39% (n = 2,400); inhibition, % at 3 µM; shares compounds with TAAR1 agonist; CHO-Ga16 ATP-induced calcium, Fluo-8 fluorescence;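 active = inhibition above the plate's mean compound inhibition plus 3 SD, computed per plate, cut at about 22% in these data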
# A number is an active result; - = inactive; . = not tested or not shown.
SMILES,M1 PAM,CHRM1 antagonist,TAAR1 antagonist,M1 ag,TAAR1 agonist,TAAR1 ag confirm,Ga16 nonsel ag,TAAR1 desensitize,Ga16 nonsel ant
CC1CCCC(NC(=O)c2ccc3c(c2)NC(=O)CS3)C1C (stereo unspecified),-,-,-,-,-,.,.,.,.
COCCn1c(SCC(=O)Nc2ccc(OC)c(S(N)(=O)=O)c2)nc2ccccc21,-,-,-,-,-,.,.,.,.
CSC1SCC2C(=O)N(C)C(C(C)C)C(=O)OCC(NC(=O)c3cnc4ccccc4n3)C(=O)NC(C)C(=O)N(C)C1C(=O)N(C)C(C(C)C)C(=O)OCC(NC(=O)c1cnc3ccccc3n1)C(=O)NC(C)C(=O)N2C (stereo unspecified),-,-,-,-,-,.,.,.,.
O=C(CN1CCCCCC1)Nc1ccccc1,-,-,-,-,-,.,.,.,.
CCCC(=O)OC[C@H]1CN(C2CCCC2)S(=O)(=O)c2c(Oc3ccccc3)cccc2O1,.,.,-,.,-,.,.,.,.
CN(C)CCCN(C(=O)c1ccc(S(=O)(=O)N2CCCCCC2)cc1)c1nc2ccc(F)cc2s1,-,-,-,-,67,68,30,-,-
Fc1cccc(CCN2CCNC[C@H]2Cc2cccc3ccccc23)c1,-,-,-,-,68.3,80.1,16.5,-,27.4
O=c1[nH]c(CN(CCc2ccccc2)S(=O)(=O)c2ccc(Cl)cc2)nc2ccccc12,-,-,73.2,-,78.7,89.6,14.4,95.4,23.8
Fc1ccc(Nc2nc(N3CCOCC3)c3ccccc3n2)cc1,-,-,63,-,65,65,-,-,-
COc1ccc(CC(=O)NC(=S)Nc2ccc(S(N)(=O)=O)cc2)cc1,-,-,-,30,81,88,40,-,28
O=C(N[C@H](C(=O)N1CCC[C@H]1C(=O)NC1CCCC1)c1ccccc1)C1CCCC1,.,.,-,.,-,.,.,.,.
O=C(O)c1ccc(N/N=C/C2=Cc3ccccc3OC2)cc1,-,-,-,-,89,54,39,-,-
CCC(=O)NNC(=O)c1cc(COc2cc(Cl)cc(Cl)c2)on1,-,-,-,-,55,40,21,-,-
CCOC(=O)C1CCCN(C(c2ccccn2)c2c(C)[nH]c3ccccc23)C1 (stereo unspecified),-,-,71,28,67,74,-,84,-
c1ccc(C[C@H]2CNCCN2CCCCC2CCCCC2)cc1,-,-,-,-,53,54,22,-,29
CC(C)[C@H](NC(=O)c1ccc(Cl)cc1Cl)C(=O)N1CCC[C@H]1C(=O)NCCc1ccccc1Cl,.,.,76,.,50,73,-,92,-
COc1ccc(CCNc2ncnc3[nH]ncc23)cc1OC,-,-,-,-,-,.,.,.,.
NC(COCc1ccccc1)c1csc(Nc2cc(Oc3ccccc3)ncn2)n1 (stereo unspecified),-,-,-,-,-,.,.,.,.
CC1(C)CC(=O)C(C=NCCc2ccc(O)cc2)=C(O)C1,-,-,-,-,66,106,-,79,-
C=CCN=C1NC(c2cccc(F)c2)C(C(=O)OC)=C(C)N1Cc1ccccc1C(F)(F)F (stereo unspecified),.,.,-,.,-,.,.,.,.
COC(=O)[C@]12C[C@H](CC(=O)NCCc3ccccc3OC)C(=O)N(Cc3ccccc3)C1=C[C@H](C(C)(C)C)O[C@@H]2C,.,.,54,.,65,80,-,53,-
CS(=O)(=O)Nc1cccc(NC(=O)C2Cc3c(-c4ccccc4)ccnc3O2)c1 (stereo unspecified),-,-,-,-,-,.,.,.,.
Cc1ccc(SCc2nc(-c3ccncc3)no2)cc1,-,-,-,-,52,-,-,-,-
CCN1CCN(c2c(S(=O)(=O)c3ccc(Cl)cc3)cnc3ccccc23)CC1,.,.,-,.,-,.,.,.,.
Nc1nc(N)c2cc(Sc3ccc4ccccc4c3)ccc2n1,-,-,-,-,63,82,44,57,46
SMILES,M1 PAM,CHRM1 antagonist,TAAR1 antagonist,M1 ag,TAAR1 agonist,TAAR1 ag confirm,Ga16 nonsel ag,TAAR1 desensitize,Ga16 nonsel ant
Nc1nc2c(ncn2[C@@H]2O[C@H](C(=O)NC3CCCCC3)[C@@H](O)[C@H]2O)c(=O)[nH]1,.,.,-,.,-,.,.,.,.
c1ccc(COc2ccc(OCCN3CCCC3)cc2)cc1,-,-,-,-,-,.,.,.,.
Oc1ccc(Cl)cc1CNCc1ccc(F)cc1,-,-,-,18,66,65,30,-,-
CC(=C/c1ccccc1)/C=N/n1cnnc1,-,-,-,22,96,-,59,-,-
Nc1[nH]c(C(=O)c2ccccc2)c(-c2ccc(Cl)cc2)c1C(=O)c1c[nH]c2ccc(Br)cc12,.,.,-,.,-,.,.,.,.
CC(=O)c1cccc(NC(=O)c2ccc(C)c(S(=O)(=O)N3CCOCC3)c2)c1,-,-,-,-,-,.,.,.,.
Cc1ccc(CNC(=S)Nc2ccc(OC(F)F)cc2C)cc1,-,-,-,-,-,.,.,.,.
CCCCCNC(=O)C1CC=CCC1C(=O)O (stereo unspecified),-,-,-,-,49,-,-,-,-
CCOc1ccc(CSC(=N)N)cc1Cl,-,-,-,-,-,.,.,.,.
O=C(c1cc(-c2ccc(O)cc2)on1)N1CCc2ccccc2C1,-,-,-,-,72,91,17,67,-
COc1ccccc1NC(=O)c1c([N+](=O)[O-])c(C(C)(C)C)nn1C,-,-,-,-,-,.,.,.,.
CCN1C(=O)Cc2cc(S(=O)(=O)NCCc3ccccc3)ccc21,-,-,-,-,51.2,45.6,-,-,-
Nc1nc(N)c2cc(Sc3ccc(Cl)cc3)ccc2n1,-,-,-,-,60,65,40,56,40
O=C(COC(=O)C12CC3CC(CC(O)(C3)C1)C2)Nc1cccc(Br)c1,-,-,-,-,-,.,.,.,.
COc1ccc(-c2cc(C3CCN(CC(O)C(F)(F)F)CC3)[nH]n2)cc1 (stereo unspecified),-,-,-,-,44,77,-,55,-
O=C(Cc1ccc(NC(=O)C2CCN(C(=O)CCc3ccccc3)CC2)cc1)Nc1cccc(C(=O)N2CCCC2)c1,.,.,-,.,-,.,.,.,.
COc1ccc(Cc2c(C3CCCCC3)nc3ccc(C)cn23)c(C)c1,.,.,-,.,-,.,.,.,.
COc1ccc(Nc2nc(N)nc(CN3CCc4ccccc4C3)n2)cc1,-,-,-,-,44,88,-,-,-
CN(CCNC(=O)c1ccc(N2CCCC2=O)cc1)CCc1ccccc1,-,-,-,-,52.9,62.1,-,-,-
O=C(NCc1cccnc1)C1CC2c3ccccc3C1c1ccccc12 (stereo unspecified),-,-,-,-,-,.,.,.,.
O=C(c1ncn(Cc2ccccc2)c1C(=O)N1CCN(c2ccccc2)CC1)N1CCN(c2ccccc2)CC1,-,-,-,-,-,.,.,.,.
CCCCCCCCN1C(=O)[C@@H](CC(=O)NCCc2ccccc2OC)C[C@@]2(C(=O)OC)C1=C[C@H](C1CCCC1)O[C@@H]2C,.,.,-,.,62,72,-,64,-
